CHOP inhibitor = inhibitors of CHOP promoter induction, primary screen, cell-based, unfolded protein response, luciferase reporter | CHO-K1 CHOP-promoter luciferase, tunicamycin-induced, 15-18 h | inhibition, % at 10 µM | 220,000 tested, 3.8% active;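 active = compounds that reduced the stress-induced luciferase reporter signal by more than about 70% of percent inhibition, limit read from the data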
697 NFkB inh = inhibitors of PMA/ionomycin-induced NF-kB reporter, 697 cells, primary screen, B-cell NF-kB inhibitor project, cell-based, luminescence, uHTS; 330,000 tested, 0.33% active; inhibition, % at 4 µM; 697 B-cell NF-kB luciferase reporter, 16 h; AID 435022, 2010; in the data active = inhibition above about 35%
Jurkat NFkB inh = inhibitors of induced NF-kB luciferase reporter, primary screen, TCR NF-kB activation inhibitor project, cell-based, luminescence, uHTS; 330,000 tested, 0.53% active; AID 435003, 2010; Jurkat, PMA/ionomycin-induced NF-kB luciferase reporter; inhibition, % at 4 µM; in the data active = inhibition above about 50%
UPR CHOP act = activators of apoptotic CHOP UPR arm, primary screen, cell-based, CHO-CHOP luciferase reporter, luminescence, uHTS; UPR activation; percent of tunicamycin response over DMSO baseline; activation, % at 10 µM; 330,000 tested, 0.34% active; AID 449763, 2010;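 active = at 10 µM dose, activation of 40% or more, normalized to positive control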
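System: CHO-CHOP luciferase reporter cell line | Buffer or medium: F12 medium containing 10% fetal bovine serum | Doses: One dose, 10 µM in 0.5% DMSO | Times: 6 h compound exposure at 37 °C after overnight seeding | Signal: Luciferase luminescence | Read-out: % activation vs tunicamycin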
UPR XBP1 act = activators of adaptive XBP1 UPR arm, primary screen, cell-based, CHO-XBP1 luciferase reporter, luminescence, uHTS; activation, % at 20 µM; AID 463104, 2010; IRE1-XBP1 UPR activation; percent of tunicamycin response, DMSO as zero; 330,000 tested, 0.33% active;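 active = versus positive control, 20 µM dose yields 30% or more activation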
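Test system: CHO-XBP1 luciferase reporter cells | Buffer or medium: Serum-containing F12 medium, 10% FBS | Schedule: 6 h compound exposure at 37 °C, 5% CO2 | Detection: Steady-Glo luciferase glow luminescence, 10 min after reagent addition | Read-out basis: Activation, % of tunicamycin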
Gli-Sufu antag = Gli-Sufu pathway antagonists, primary screen, luciferase luminescence, Sufu-KO-LIGHT cells, uHTS | 340,000 tested, 0.74% active | Sufu-KO-LIGHT fibroblasts, Gli luciferase reporter luminescence | inhibition, % at 5 µM;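 active = inhibition above about 55%, limit read from the data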
Gli-Sufu confirm = Gli-SUFU pathway antagonists, confirmation, single concentration, luciferase luminescence, Sufu-KO-LIGHT cells; shares compounds with Gli-Sufu antag; Gli luciferase reporter; inhibition, % at 5 µM; 2,500 tested, 40% active; AID 602428, 2012;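 active = mean inhibition at 5 µM reaching about 45%, limit read from the data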
Gli cytotox = cytotoxicity in Sufu-KO-LIGHT cells, confirmation, cytotoxicity control for Gli-SUFU antagonist project, cell-based, ATP luminescence, single concentration; shares compounds with Gli-Sufu antag; cytotoxicity, % at 5 µM; 2,500 tested, 32% active; AID 651994, 2013;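 active = mean cytotoxicity at 5 µM above about 25%, limit read from the data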;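 also: cells exposed to compound overnight for roughly 16 to 18 hours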
Wnt3a counter = Wnt3a reporter signal inhibition, confirmation, counter-screen for Gli-SUFU antagonist project, Wnt-LIGHT cells, luminescence, single concentration; shares compounds with Gli-Sufu antag; Wnt3a-driven luciferase reporter; inhibition, % at 6.25 µM; 2,500 tested, 20% active; AID 651995, 2013;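 active = mean inhibition above about 25%, limit read from the data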
Numbers stand for hits; – = inactive; · = no result shown. Sampled rows, rich in hits. Any-hit rate of the full collection: about 3.9%.

SMILES	CHOP inhibitor	697 NFkB inh	Jurkat NFkB inh	UPR CHOP act	UPR XBP1 act	Gli-Sufu antag	Gli-Sufu confirm	Gli cytotox	Wnt3a counter
COc1ccc(-c2nc3n(c(=O)c2C#N)CCS3)cc1	–	–	–	–	–	56	–	–	–
Cc1ccc(CN2CCC(CNC(=O)Nc3ccccc3F)CC2)cc1	·	–	–	–	–	–	–	–	–
COCCCn1c(SCC(=O)N2CCOCC2)nnc1-c1ccco1	·	–	–	–	–	–	·	·	·
Cc1ccc(C(=O)c2ccc(C)cc2)cc1	–	–	–	–	–	–	·	·	·
O=C(NCCCN1CCOCC1)c1ccc(CSc2ccc(Cl)cc2)cc1	–	–	–	–	–	57.5	–	–	–
Cc1ccc2c(C)c(C(=O)NCc3ccc(S(N)(=O)=O)cc3)oc2c1C	–	–	–	–	–	59	–	–	–
COc1ccc(CCNC(=O)c2cc(-c3ccccn3)nc3ccccc23)cc1	·	–	–	–	–	–	·	·	·
COc1ccc2cc(-c3cccnc3)ncc2c1	·	–	–	–	–	–	·	·	·
Cc1ccc(C(=O)N2CCCC(N(C)Cc3ccccc3)C2)s1 (stereo not drawn)	·	–	–	–	–	94.8	–	–	–
COc1ccc(NC(=O)CN2CCN(C(=O)N3CCOCC3)CC2)cc1	·	–	–	–	–	–	·	·	·
CC1=NN(c2ccccc2)C(=O)/C1=C\N1CC(C)OC(C)C1 (stereo not drawn)	–	–	–	–	–	98	–	–	–
COc1ccc(OCC(O)Cn2c(=N)n(CCN3CCOCC3)c3ccccc32)cc1 (stereo not drawn)	–	–	–	–	–	63.4	–	–	–
CCOc1ccccc1/C=N/n1c(C2CCCCC2)n[nH]c1=S	·	–	–	–	–	–	·	·	·
Cc1cccc(N(Cc2ccccc2)C(=O)CCl)c1	–	·	·	·	·	77	–	28	–
CC[C@]12c3[nH]c4ccc(OC)cc4c3CCN1C(=O)C(CC(=O)NCCCOC)C[C@@H]2C(=O)N1CCN(C(=O)c2ccco2)CC1 (stereo partly drawn)	·	–	·	–	–	–	·	·	·
Cc1cccn2cc(-c3ccccc3)nc12	–	–	–	–	–	–	·	·	·
COC1OC2COC(c3ccccc3)OC2C(O)C1NC(C)=O (stereo not drawn)	·	·	·	·	·	–	·	·	·
Cc1csc(NC(=O)CSc2nc3nc(C)cc(C)n3n2)n1	·	–	–	–	–	–	·	·	·
O=c1cc(CSc2nnc(-c3cccs3)n2Cc2ccccc2)nc2sc3ccccc3n12	·	–	–	–	–	62	57	33	37
Cc1ccn2c(=O)nc(SCC(=O)NCc3ccccc3Cl)nc2c1	·	–	–	–	–	–	·	·	·
CC(=O)Nc1ccc(NC(=O)Nc2ccccc2C)cc1	–	–	–	–	–	75.6	–	–	–
CCCCOc1ccc(C(=O)NCCCC(=O)N2CCCCC2)cc1	–	–	–	–	–	68	–	–	–
CCCCOc1ccc(C(=O)NCCC(=O)NCCCC(=O)OCC)cc1	–	–	–	–	–	–	·	·	·
CCOC(=O)N1CCN(C(=O)C2CCC(=O)N(CCCc3ccccc3)C2)CC1 (stereo not drawn)	·	–	–	–	–	–	·	·	·
S=C(Nc1ccc(Cl)cc1)NC1CC2CCCC(C1)N2C1CCCC1 (stereo not drawn)	–	–	–	–	–	60	–	31	–
SMILES	CHOP inhibitor	697 NFkB inh	Jurkat NFkB inh	UPR CHOP act	UPR XBP1 act	Gli-Sufu antag	Gli-Sufu confirm	Gli cytotox	Wnt3a counter
Nc1nc(N2CCN(C(c3ccccc3)c3ccccc3)CC2)n[nH]1	–	–	–	–	–	65.8	–	–	–
COc1cc(C(C#N)N2CCOCC2)ccc1O (stereo not drawn)	–	–	–	–	–	55	–	–	–
CC(=O)/C(C#N)=C1\NC(=O)C(Cc2ccc(F)cc2)S1 (stereo not drawn)	–	–	–	–	–	–	·	·	·
COc1ccc(C(Nc2cc(C)ccn2)c2ccc3ccc(C)nc3c2O)cc1 (stereo not drawn)	–	–	–	–	–	–	·	·	·
N#CC(C(=O)Nc1ccccc1)=C1CCCCC1	–	–	–	–	–	–	·	·	·
CCn1c(=NC(=O)CS(=O)(=O)c2ccc(F)cc2)sc2cccc(OC)c21	·	–	–	–	–	–	·	·	·
CC(=O)C1=C(C)NC(=O)NC1c1ccccc1OCC(=O)NCCc1ccccc1 (stereo not drawn)	–	–	–	–	–	–	·	·	·
C[C@@H]1CN([C@@H](C)CO)C(=O)c2cccc(NC(=O)Nc3ccc4c(c3)OCO4)c2O[C@H]1CN(C)S(=O)(=O)c1cn(C)cn1	·	–	–	–	–	–	·	·	·
O=C(CN1C(=O)C2CCCCC2C1=O)Nc1cc([N+](=O)[O-])ccc1F (stereo not drawn)	·	–	–	–	–	–	·	·	·
O=C(c1ccco1)N1CCN(c2ccnc3cc(Cl)ccc23)CC1	–	–	–	–	–	–	–	–	–
COc1ccc(C(CC(=O)O)NC(=O)COc2ccccc2)cc1 (stereo not drawn)	–	–	–	–	–	–	–	–	–
O=C(c1cccc(S(=O)(=O)N2CCN(c3ccc(F)cc3)CC2)c1)N1CCCC(C(F)(F)F)C1 (stereo not drawn)	·	–	–	–	–	57	62	34	–
C/C(=C\C(=O)c1ccc(Br)cc1)NNC(=O)c1ccccc1	·	–	–	–	–	–	–	–	–
O=C(CN1C(=O)c2ccccc2S1(=O)=O)c1ccccc1F	·	–	–	–	–	59.6	78.1	–	89.4
CCOCCOC(=O)Cn1cnc2scc(-c3ccc(C)cc3)c2c1=O	·	–	–	–	–	–	·	·	·
CCC1=Nc2cc(C(=O)NCc3ccco3)ccc2Sc2ccc(Cl)cc21	–	–	–	–	–	–	56.0	52.2	–
CN1CC(=O)Nc2ccc([N+](=O)[O-])cc2C1=O	·	–	–	–	–	–	·	·	·
Cc1nn(-c2ccccc2)c2sc(C(=O)NC3CC3)cc12	–	–	–	–	–	–	·	·	·

Screening data: PubChem, several laboratories
